Source: the RNAGym collection of RNA variant scans (doi:10.1002/anie.201605470)

B1: Osa-1-4 twister ribozyme (parent)
chain: CCGCCUAACACUGCCAAUGCCGGUCCCAAGCCCGGAUAAAAGUGGAGGGGGCGG

Variants of: B1
Experiment: self-cleavage, relative activity (ratio to wild type); higher = more cleavage; co-transcriptional
Method in brief: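 The 48 positions downstream of the cleavage site in a 54-nucleotide Oryza sativa twister ribozyme template were synthesised at 97 % wild-type base and 1 % of each other base. The template was transcribed in vitro at 37 °C for 2 h, with self-cleavage allowed during transcription. Reads with or without upstream sequence after deep sequencing marked cleavage status, and relative activity is fraction cleaved normalised to wild type.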

Variant | self-cleavage
CCGCCUAACACUGCCAAUGCCGGUCCGAAGCCCGGAUAAAAGUGGGGGGGGCGG [A46G C27G] | 0.04
CCGCCUAACACUGCCAAUGCCGGUCCCAAGUCCGGAUAAAAGUGGGGGGGGCGG [A46G C31U] | 0.05
CCGCCUAACACUGCCAAUGCCGGUCCCAAGACCGGAUAAAAGUGGGGGGGGCGG [A46G C31A] | 0.01
CCGCCUAACACUGCCAAUGCCGGUCCCAAGGCCGGAUAAAAGUGGGGGGGGCGG [A46G C31G] | 0.03
CCGCCUAACACUGCCAAUGCUGGUCCCAAGCCCGGAUAAAAGUGGGGGGGGCGG [A46G C21U] | 0.09
CCGCCUAACACUGCCAAUGCGGGUCCCAAGCCCGGAUAAAAGUGGGGGGGGCGG [A46G C21G] | 0.02
CCGCCUAACACUGCCAAUGCAGGUCCCAAGCCCGGAUAAAAGUGGGGGGGGCGG [A46G C21A] | 0.07
CCGCCUAACACUGCCAAUGCCGGUCCCAAGCCCGGAUAAAAGUCGCGGGGGCGG [A46C G44C] | 0.06
CCGCCUAACACUGCCAAUGCCGGUCCCAAGCCCGGAUAAAAGUUGCGGGGGCGG [A46C G44U] | 0.06
CCGCCUAACACUGCCAAUGCCGGUCCCAAGCCCGGAUAAAAGUAGCGGGGGCGG [A46C G44A] | 0.05
CCGCCUAACACUGCCAAUGCCGGUCCCAAGCCCGGAUAAAAGAGGCGGGGGCGG [A46C U43A] | 0.06
CCGCCUAACACUGCCAAUGCCGGUCCCAAGCCCGGAUAAAAGCGGCGGGGGCGG [A46C U43C] | 0.05
CCGCCUAACACUGCCAAUGCCGGUCCCAAGCCCGGAUAAAAGGGGCGGGGGCGG [A46C U43G] | 0.05
CCGCCUAACACUGCCAAUGCCGGUCCCAAGCCCGGAUAAAAGUGGGGGGGGCGG [A46G] | 0.08
CCGCCUAACACUGCCAAUGCCGGUCCCAAGCCCCGAUAAAAGUGGCGGGGGCGG [A46C G34C] | 0.05
CCGCCUAACACUGCCAAUGCCGGUCCCAAGCCCAGAUAAAAGUGGCGGGGGCGG [A46C G34A] | 0.06
CCGCCUAACACUGCCAAUGCCGGUCCCAAGCCCUGAUAAAAGUGGCGGGGGCGG [A46C G34U] | 0.04
CCGCCUAACACUGCGAAUGCCGGUCCCAAGCCCGGAUAAAAGUGGGGGGGGCGG [A46G C15G] | 0.04
CCGCCUAACACUGCAAAUGCCGGUCCCAAGCCCGGAUAAAAGUGGGGGGGGCGG [A46G C15A] | 0.06
CCGCCUAACACUGCUAAUGCCGGUCCCAAGCCCGGAUAAAAGUGGGGGGGGCGG [A46G C15U] | 0.04
CCGCCUAACACUGCCAAUGCCGGUCCCAAGCCCGGAUAAAAGUGGGGGGGGAGG [A46G C52A] | 0.1
CCGCCUAACACUGCCAAUGCCGGUCCCAAGCCCGGAUAAAAGUGGGGGGGGGGG [A46G C52G] | 0.24
CCGCCUACCACUGCCAAUGCCGGUCCCAAGCCCGGAUAAAAGUGGGGGGGGCGG [A46G A8C] | 0.03
CCGCCUAGCACUGCCAAUGCCGGUCCCAAGCCCGGAUAAAAGUGGGGGGGGCGG [A46G A8G] | 0.04
CCGCCUAUCACUGCCAAUGCCGGUCCCAAGCCCGGAUAAAAGUGGGGGGGGCGG [A46G A8U] | 0.03

Variant | self-cleavage
CCGCCUAACACUGCCAAUGCCGGUCCCAAGCCCGGAUAAAAGUGGCGGGGCCGG [A46C G51C] | 0.04
CCGCCUAACACUGCCAAUGCCGGUCCCAAGCCCGGAUAAAAGUGGCGGGGACGG [A46C G51A] | 0.07
CCGCCUAACACUGCCAAUGCCGGUCCCAAGCCCGGAUAAAAGUGGCGGGGUCGG [A46C G51U] | 0.05
CCGCCUAACACUGCCAAUGCCGGUCCCAAGCCCGGAUAAAAGUGGCGCGGGCGG [A46C G48C] | 0.03
CCGCCUAACACUGCCAAUGCCGGUCCCAAGCCCGGAUAAAAGUGGCGUGGGCGG [A46C G48U] | 0.02
CCGCCUAACACUGCCAAUGCCGGUCCCAAGCCCGGAUAAAAGUGGCGAGGGCGG [A46C G48A] | 0.04
CCGCCUAACACUGCCAAGGCCGGUCCCAAGCCCGGAUAAAAGUGGCGGGGGCGG [A46C U18G] | 0.14
CCGCCUAACACUGCCAAAGCCGGUCCCAAGCCCGGAUAAAAGUGGCGGGGGCGG [A46C U18A] | 0.06
CCGCCUAACACUGCCAACGCCGGUCCCAAGCCCGGAUAAAAGUGGCGGGGGCGG [A46C U18C] | 0.06
CCGCCUAACACUGCCAAUGCCGGUCCCAAGCCCGGAUAAAAGUGCCGGGGGCGG [A46C G45C] | 0.03
CCGCCUAACACUGCCAAUGCCGGUCCCAAGCCCGGAUAAAAGUGUCGGGGGCGG [A46C G45U] | 0.02
CCGCCUAACACUGCCAAUGCCGGUCCCAAGCCCGGAUAAAAGUGACGGGGGCGG [A46C G45A] | 0.05
CCGCCUAACACUGUCAAUGCCGGUCCCAAGCCCGGAUAAAAGUGGGGGGGGCGG [A46G C14U] | 0.03
CCGCCUAACACUGGCAAUGCCGGUCCCAAGCCCGGAUAAAAGUGGGGGGGGCGG [A46G C14G] | 0.04
CCGCCUAACACUGACAAUGCCGGUCCCAAGCCCGGAUAAAAGUGGGGGGGGCGG [A46G C14A] | 0.03
CCGCCUAACACUGCCAAUGCCGGUCCCAAGCCCGGAGAAAAGUGGCGGGGGCGG [A46C U37G] | 0.09
CCGCCUAACACUGCCAAUGCCGGUCCCAAGCCCGGACAAAAGUGGCGGGGGCGG [A46C U37C] | 0.07
CCGCCUAACACUGCCAAUGCCGGUCCCAAGCCCGGAAAAAAGUGGCGGGGGCGG [A46C U37A] | 0.05
CCGCCUAACACUGCCAAUGCCGGCCCCAAGCCCGGAUAAAAGUGGCGGGGGCGG [A46C U24C] | 0.04
CCGCCUAACACUGCCAAUGCCGGACCCAAGCCCGGAUAAAAGUGGCGGGGGCGG [A46C U24A] | 0.02
CCGCCUAACACUGCCAAUGCCGGGCCCAAGCCCGGAUAAAAGUGGCGGGGGCGG [A46C U24G] | 0.01
CCGCCUAACACUGCCAAUGCCGGUCCCAAGCCCGGAUAAAAGUGGCCGGGGCGG [A46C G47C] | 0.02
CCGCCUAACACUGCCAAUGCCGGUCCCAAGCCCGGAUAAAAGUGGCAGGGGCGG [A46C G47A] | 0.04
CCGCCUAACACUGCCAAUGCCGGUCCCAAGCCCGGAUAAAAGUGGCUGGGGCGG [A46C G47U] | 0.04
